Source: PMC6279241 (Science signaling, 2018)
Changes are numbered by the printed parent chain. Numbered stars: 1 amine (or outer) side, 2 acyl side, 3 side chain; on linkers, the order of the positions; unused ones are H or OH. Bridge positions count the residues as written; N and C are the ends. Square brackets hold non-standard residues; d marks the D form. Peptide text beside a SMILES is read from it. * marks the point of attachment. Leu(3R-OH,Nα-propionyl) = CCC(=O)N[C@H](C(=O)*)[C@H](O)C(C)C; X1 = CC(C)[C@@H](O[*:3])[C@H](N[*:1])C(=O)[*:2]; NMeT = CN[C@H](C(=O)O)[C@@H](C)O; dPhLac = O=C(O)[C@H](O)Cc1ccccc1; NMeA = CN[C@@H](C)C(=O)O; NMeDha = C=C(NC)C(=O)O

How the values were obtained:
Gαq(Q209L) = molecular target: T1, Gαq(Q209L) (Mus musculus, UniProt P21279, Q209L); assay: SRE; type: cell-based; conditions: read-out: IC50, inhibition of transcriptional reporter driven by constitutively active Gαq; SRE(L) reporter
T1 sequence (P21279 1-359 Q209L): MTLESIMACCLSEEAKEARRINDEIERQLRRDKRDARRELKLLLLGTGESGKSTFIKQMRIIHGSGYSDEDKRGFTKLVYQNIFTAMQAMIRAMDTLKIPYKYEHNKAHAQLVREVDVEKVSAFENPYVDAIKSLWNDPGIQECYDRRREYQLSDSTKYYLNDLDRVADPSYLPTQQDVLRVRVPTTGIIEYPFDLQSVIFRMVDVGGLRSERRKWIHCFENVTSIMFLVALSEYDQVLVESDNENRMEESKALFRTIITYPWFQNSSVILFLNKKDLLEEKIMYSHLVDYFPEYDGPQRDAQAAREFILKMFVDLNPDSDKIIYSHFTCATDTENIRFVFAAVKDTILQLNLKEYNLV
Procedure, shortened: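 Firefly luciferase signal from the Gα-driven transcriptional reporter was normalized to co-transfected Renilla luciferase from a constitutive promoter.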

wild type Gα13 / Gβ1γ2 = wild type Gα13 / Gβ1γ2 (Homo sapiens, UniProt Q14344); assay: Split-luciferase complementation between Gβ1γ2 and wild type Gα13; type: cell-based
Sequence of wild type Gα13 / Gβ1γ2 (P59768 2-68): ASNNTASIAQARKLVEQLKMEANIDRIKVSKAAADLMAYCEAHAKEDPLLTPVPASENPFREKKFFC
Sequence of wild type Gα13 / Gβ1γ2 (P62873 whole entry, further chain, the tested form may be a part): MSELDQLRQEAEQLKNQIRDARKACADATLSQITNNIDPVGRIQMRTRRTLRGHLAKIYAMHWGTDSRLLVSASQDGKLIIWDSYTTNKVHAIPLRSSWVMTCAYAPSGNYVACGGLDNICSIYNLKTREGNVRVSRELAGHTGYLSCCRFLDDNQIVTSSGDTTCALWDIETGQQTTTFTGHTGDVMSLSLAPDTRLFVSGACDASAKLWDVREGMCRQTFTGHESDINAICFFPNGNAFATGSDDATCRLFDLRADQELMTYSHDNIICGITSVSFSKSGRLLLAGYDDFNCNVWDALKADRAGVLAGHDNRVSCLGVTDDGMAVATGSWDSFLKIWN
Sequence of wild type Gα13 / Gβ1γ2 (Q14344 whole entry, the tested form may be a part): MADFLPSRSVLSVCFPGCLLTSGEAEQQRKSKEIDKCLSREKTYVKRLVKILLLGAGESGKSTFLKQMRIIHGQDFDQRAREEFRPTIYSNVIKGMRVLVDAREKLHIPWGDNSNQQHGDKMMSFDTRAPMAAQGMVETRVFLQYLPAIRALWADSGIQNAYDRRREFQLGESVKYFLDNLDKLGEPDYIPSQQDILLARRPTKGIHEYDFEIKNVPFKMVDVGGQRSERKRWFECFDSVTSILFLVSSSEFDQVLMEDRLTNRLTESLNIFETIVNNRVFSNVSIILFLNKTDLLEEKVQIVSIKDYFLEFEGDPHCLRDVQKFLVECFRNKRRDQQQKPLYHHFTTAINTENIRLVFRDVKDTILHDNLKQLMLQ
Procedure, shortened: (§1)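 Split click beetle green luciferase in transiently transfected HEK293 cells. The N-terminal fragment sat in the helical-domain αB-αC loop of wild type or Q226L Gα13. The C-terminal fragment was fused to the N-terminus of Gβ1 (with untagged Gγ2 co-transfected) or of the LARG RGS domain. Cells were treated 18 h with test compound or DMSO, then reconstituted luciferase activity was read. Triplicate wells; 3 experiments on different days.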

Mel202 cells [1] = assay: Cell viability/proliferation; type: cell-based, human; conditions: read-out: EC50, inhibition of proliferation (viability)
Procedure, shortened: (§2)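 Water-soluble tetrazolium salt (WST-8) viability assay run per the maker's protocol. Cells were grown in RPMI 1640 with 10% FBS and antibiotics at 37 °C, 5% CO2. Fold-change in viability over time was followed at increasing test compound concentrations, and EC50 was taken from concentration-response data. Mean ± SEM of 4 experiments, each in triplicate.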

Gαi/q(R54K) [2] = molecular target: Gαi/q(R54K) (Homo sapiens, UniProt P63096, H188P/K180P/T187Y/V185I/V50I/V72L/Y69F); assay: Nucleotide exchange; type: biochemical; conditions: in vitro
Sequence of Gαi/q(R54K) (Homo sapiens, UniProt P63096, H188P/K180P/T187Y/V185I/V50I/V72L/Y69F) (P63096 whole entry V50I/Y69F/V72L/K180P/V185I/T187Y/H188P): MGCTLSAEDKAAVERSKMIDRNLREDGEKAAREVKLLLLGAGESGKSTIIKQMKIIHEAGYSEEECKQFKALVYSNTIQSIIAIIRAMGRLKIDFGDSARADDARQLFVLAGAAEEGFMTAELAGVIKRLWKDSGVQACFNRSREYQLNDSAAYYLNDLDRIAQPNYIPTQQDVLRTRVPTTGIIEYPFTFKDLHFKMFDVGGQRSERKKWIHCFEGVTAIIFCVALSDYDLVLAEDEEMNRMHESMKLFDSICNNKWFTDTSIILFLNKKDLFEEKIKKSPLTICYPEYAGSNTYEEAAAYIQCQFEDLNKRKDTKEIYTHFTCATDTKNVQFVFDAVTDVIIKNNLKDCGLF

92.1 cells [3] = assay: Melanocytic pigmentation of 92.1 cells; type: cell-based, human; conditions: 92.1, 3 days, vs vehicle
Procedure, shortened: (§3)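 Cells were treated with test compound for 3 days, then pelleted and examined macroscopically for pigmentation against vehicle (DMSO). Representative images are from one of 3 experiments, each in triplicate.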

Mel202 cells [4] = assay: IP1 abundance; type: cell-based, human; conditions: Mel202, Gαq(Q209L)-driven
Procedure, shortened: (§4)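 Homogeneous IP1 immunoassay (IP-One kit). Seeding was 10,000 Mel202, 20,000 92.1 or 20,000 OCM-1A cells per well. After overnight culture, cells got test compound or DMSO and were incubated until the next day. Stimulation buffer was added for 1 h, then IP1-d2 and anti-IP1 cryptate for 60 min at room temperature. IP1 was read from kit standard curves. Mean ± SEM of 4 experiments, each in triplicate.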

Mel202 cells [5] = assay: Melanocytic pigmentation of Mel202 cells; type: cell-based, human; conditions: Mel202, 3 days, vs vehicle
Procedure, shortened: as §3

92.1 cells [6] = assay: IP1 abundance; type: cell-based, human; conditions: 92.1, Gαq(Q209L)-driven
Procedure, shortened: as §4

Mel202 cells [7] = assay: Flow cytometry of DNA content; type: cell-based, human; conditions: Mel202, 3 days
Procedure, shortened: (§5)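 Cells were treated with test compound for 3 days, then stained with propidium iodide for DNA content and run on a FACScan flow cytometer. The sub-G1 fraction gave apoptosis; S- and G2/M-phase fractions gave proliferation. Mean ± SEM of 4 experiments. t-tests were corrected with the Holm-Sidak method.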

Gαi/q(Q204L) = Gαi/q(Q204L) (Homo sapiens, UniProt P63096, H188P/K180P/K54R/Q204L/T187Y/V185I/V50I/V72L/Y69F); assay: GTP hydrolysis; type: biochemical; conditions: FR 25 μM
Sequence of Gαi/q(Q204L) (P63096 whole entry V50I/K54R/Y69F/V72L/K180P/V185I/T187Y/H188P/Q204L): as the sequence (P63096 whole entry V50I/Y69F/V72L/K180P/V185I/T187Y/H188P) above, with K54R, Q204L counted along it
Procedure, shortened: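 His-tagged Gαi/q(Q204L) was expressed in E. coli; it is Gαi1 carrying eight Gαq-type substitutions. The protein (3 μM) was in 50 mM Tris-HCl pH 8.0, 5 mM MgCl2, 1 mM EDTA, 0.5 mM DTT. Reaction started with γ32P-GTP (100 nM final, 100 Ci/mmol); protein was in >10-fold excess. FR (25 μM final) or DMSO was added partway. Aliquots were quenched in 1N formic acid and resolved on PEI-cellulose TLC. Triplicate, ≥3 days, different protein preparations.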

Gαi/q = assay: Attenuation of cannabinoid receptor-evoked inhibition of forskolin-induced cAMP; type: cell-based; conditions: read-out: IC50, attenuation of Gαi/q-mediated inhibition of forskolin-induced cAMP accumulation; Neuro2A, cannabinoid type 1 receptors, WIN 55,212-2
OCM-1A cells [8] = assay: IP1 abundance; type: cell-based, human; conditions: BRAF(V600E)-driven
Procedure, shortened: as §4

92.1 cells [9] = assay: Cell viability/proliferation; type: cell-based, human; conditions: read-out: EC50, inhibition of proliferation (viability)
Procedure, shortened: as §2

92.1 cells [10] = assay: RNA-Seq gene expression in FR-treated 92.1 cells; type: cell-based, human; conditions: 92.1, 100 nM FR
Gα13(Q226L) = molecular target: T2, Gα13(Q226L) (Homo sapiens, UniProt Q14344, Q226L); assay: SRE; type: cell-based; conditions: SRE(L) reporter
T2 sequence (Q14344 1-377 Q226L): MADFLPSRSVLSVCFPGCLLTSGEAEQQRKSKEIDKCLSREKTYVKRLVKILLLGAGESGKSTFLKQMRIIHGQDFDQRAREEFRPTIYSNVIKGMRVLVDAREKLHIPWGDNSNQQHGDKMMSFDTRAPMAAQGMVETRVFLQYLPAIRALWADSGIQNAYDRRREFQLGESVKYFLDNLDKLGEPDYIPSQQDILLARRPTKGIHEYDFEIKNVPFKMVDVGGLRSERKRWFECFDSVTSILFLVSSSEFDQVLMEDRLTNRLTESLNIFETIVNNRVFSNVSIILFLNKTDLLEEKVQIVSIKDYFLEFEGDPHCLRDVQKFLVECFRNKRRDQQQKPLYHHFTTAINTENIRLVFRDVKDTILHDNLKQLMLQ
Procedure, shortened: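 SRE(L) promoter-driven firefly luciferase transcriptional reporter activated by constitutively active Gα13. Firefly signal was normalized to co-transfected Renilla luciferase expressed from a constitutive promoter.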

92.1 cells [11] = assay: Flow cytometry of DNA content; type: cell-based, human; conditions: 92.1, 3 days
Procedure, shortened: as §5

92.1 cells [12] = assay: Immunofluorescence staining of melanocytic markers in 92.1 cells; type: cell-based, human
Procedure, shortened: (§6)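 Immunofluorescence for TYR, DCT and PMEL. An equal volume of 2× fixative (PBS, 4% paraformaldehyde, 0.4% glutaraldehyde) was added to cells in growth medium for 15 min at 37 °C. Cells were permeabilized with 0.1% Triton X-100 for 5 min, blocked with 2% fish gelatin, and labelled with Alexa Fluor secondaries. The proportion of marker-positive cells was compared with Fisher's exact test. Representative of 3 experiments.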

Gα13(Q226L) / LARG-RGS = molecular target: T3, Gα13(Q226L) / LARG-RGS (Homo sapiens, UniProt Q14344, Q226L); type: cell-based; conditions: split luciferase
T3 sequence (Q14344 1-377 Q226L): T2 sequence (Q14344 1-377 Q226L)
Procedure, shortened: as §1

Gαi/q(R54K) [13] = assay: Attenuation of cannabinoid receptor-evoked inhibition of forskolin-induced cAMP; type: cell-based; conditions: Neuro2A
OCM-1A cells [14] = assay: Quantitative RT-PCR of PRC2-regulated genes in OCM-1A cells; type: cell-based, human; conditions: qRT-PCR
Mel202 cells [15] = assay: Immunofluorescence staining of melanocytic markers in Mel202 cells; type: cell-based, human
Procedure, shortened: as §6

Gα13(Q226L) / Gβ1γ2 = molecular target: T4, Gα13(Q226L) / Gβ1γ2 (Homo sapiens, UniProt Q14344, Q226L); assay: Split-luciferase complementation between Gβ1γ2 and constitutively active Gα13; type: cell-based
T4 sequence (Q14344 1-377 Q226L): T2 sequence (Q14344 1-377 Q226L)
Procedure, shortened: as §1

Gαq(Q209L) / Gβγ = molecular target: T5, Gαq(Q209L) / Gβγ (Mus musculus, UniProt P21279, Q209L); assay: Co-purification of endogenous Gβγ with affinity-tagged constitutively active Gαq; type: cell-based; conditions: FR 1 μM, 24 hours; n=3
T5 sequence (P21279 1-359 Q209L): T1 sequence (P21279 1-359 Q209L)
Procedure, shortened: (§7)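 HEK293 cells were transfected with mouse Gαq, either wild type or Q209L. A FLAG-StrepII-StrepII tag flanked by Gly/Ser linkers was inserted between residues 124 and 125. After 24 h, cells got FR (1 μM) or DMSO for 24 h. They were lysed in 50 mM Tris pH 8.0, 100 mM NaCl, 5 mM EDTA, 1 mM MgCl2, 0.5% IGEPAL, ± 1 μM FR. StrepTactin then anti-FLAG purification at 4 °C. Immunoblot for FLAG and Gβ; 3 independent experiments.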

OCM-1A cells [16] = assay: Morphology; type: cell-based, human; conditions: 3 days
Procedure, shortened: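 Cells were treated with test compound for 3 days and imaged by phase contrast on an inverted microscope with a 10× objective. Representative fields are from one of 3 experiments.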

wild type Gαq / Gβγ = molecular target: T6, wild type Gαq / Gβγ (Mus musculus, UniProt P21279); assay: Co-purification of endogenous Gβγ with affinity-tagged wild type Gαq; type: cell-based; conditions: FR 1 μM, 24 hours; n=3
T6 sequence (P21279 1-359): T1 sequence (P21279 1-359 Q209L) with L209Q
Procedure, shortened: as §7

OCM-1A cells [17] = assay: Cell viability/proliferation; type: cell-based, human; conditions: even at 10 μM
Procedure, shortened: as §2

OCM-1A cells [18] = assay: Flow cytometry of DNA content; type: cell-based, human; conditions: 3 days
Procedure, shortened: as §5

## C=C1C(=O)N[C@@H](C)C(=O)N(C)[C@@H](C)C(=O)N[C@@H]([C@H](OC(=O)[C@@H](NC(=O)CC)[C@H](O)C(C)C)C(C)C)C(=O)N(C)[C@@H]([C@@H](C)OC)C(=O)O[C@H](C(C)C)[C@H](NC(C)=O)C(=O)O[C@H](Cc2ccccc2)C(=O)N1C [FR, FR900359] (Ac-[X1][dPhLac][NMeDha]A[NMeA][X1](Leu(3R-OH,Nα-propionyl))[NMeT](Me); ester 1-C)
Gαq(Q209L)
  IC50: 1 nM
Wild type Gα13 / Gβ1γ2
  Effect on interaction between wild type Gα13 and Gβ1γ2: lack of effect
Mel202 cells [1]
  EC50: 6 nM
Gαi/q(R54K) [2]
  Fold less potent toward Gαi/q(R54K) than Gαi/q (nucleotide exchange): > 10 fold
92.1 cells [3]
  Melanocytic pigmentation: increased
Mel202 cells [4]
  Reduction of IP1 abundance: > 50 fold
Mel202 cells [5]
  Melanocytic pigmentation: increased
92.1 cells [6]
  Reduction of IP1 abundance: > 50 fold
Mel202 cells [7]
  Apoptosis (increased fraction of sub-G1/G0 cells): induced
  Cell cycle inhibition (decreased fraction of S- or G2/M-phase cells): induced
Gαi/q(Q204L)
  Correction of GTP hydrolysis defect of Gαi/q(Q204L): not corrected
Gαi/q
  IC50: 25 nM
OCM-1A cells [8]
  Reduction of IP1 abundance: ~ 2 fold
92.1 cells [9]
  EC50: 2 nM
92.1 cells [10]
  Decrease in expression of BBC3/PUMA: 3.5 fold
  Decrease in expression of PMAIP1/NOXA: 2.5 fold
  Decrease in expression of p21CIP1 (CDKN1A): 3.0 fold
Gα13(Q226L)
  Effect on transcriptional reporter driven by constitutively active Gα13: no effect
92.1 cells [11]
  Apoptosis (increased fraction of sub-G1/G0 cells): induced
  Cell cycle inhibition (decreased fraction of S- or G2/M-phase cells): induced
92.1 cells [12]
  Increase in proportion of DCT-positive cells: 3.5 fold
  Increase in proportion of PMEL-positive cells: 6.8 fold
Gα13(Q226L) / LARG-RGS
  Effect on interaction between constitutively active Gα13 and RGS domain of LARG: lack of effect
Gαi/q(R54K) [13]
  Fold less potent toward Gαi/q(R54K) than Gαi/q (cAMP signaling in cells): ~ 30 fold
Gαi/q(R54K) [13]; read-out: IC50, attenuation of Gαi/q(R54K)-mediated inhibition of forskolin-induced cAMP accumulation, cannabinoid type 1 receptors, WIN 55,212-2
  IC50: ~800 nM
OCM-1A cells [14]
  Expression of PRC2-regulated genes: unaffected
Mel202 cells [15]
  Increase in proportion of DCT-positive cells: 1.6 fold
  Increase in proportion of PMEL-positive cells: 3.9 fold
  Increase in proportion of TYR-positive cells: 1.8 fold
Gα13(Q226L) / Gβ1γ2
  Effect on interaction between constitutively active Gα13(Q226L) and Gβ1γ2: lack of effect
Gαq(Q209L) / Gβγ
  Increase of association between Gβγ and affinity-tagged constitutively active Gαq (co-purification): 9 fold
OCM-1A cells [16]
  Morphological changes: no effect
Wild type Gαq / Gβγ
  Increase of association between Gβγ and affinity-tagged wild type Gαq (co-purification): 19 fold
OCM-1A cells [17]
  Effect on proliferation: no effect
OCM-1A cells [18]
  Effect on cell cycle and apoptosis: no effect
